Sampled rows, rich in hits. Any-hit rate of the full collection: about 2.1%.
FN deposit inh = fibronectin deposition inhibition; inhibition, % at 12.6 µM; AH1F fibroblasts, Alexa488-fibronectin deposition fluorescence, overnight; AID 743247; 350,000 tested, 0.086% active;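 active = mean inhibition across replicates of 30% or more, regardless of how many single replicates reach that level; inconclusive = mean under 30% yet at least half of replicates reach 30%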;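 note: positive control wells lacked labelled fibronectin entirely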
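Assay system: AH1F fibroblast monolayer, labelled fibronectin deposition. Amount: 10000 cells per well. Also added: labelled fibronectin 24 nM. Compound: single-point pinned compound. Incubation: cell attachment 1 h, compound and FN exposure overnight. Detection: fluorescence after three HBSS washes, excitation 485 nm, emission 525 nm. Read-out: inhibition of fibronectin deposition signal.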
aSyn 5UTR inh = MLPCN primary screen, SNCA 5' untranslated region. alpha-synuclein 5'UTR reporter, inhibitor activity. inhibition, % (tested at 7.5 µM). 300,000 tested, 0.82% active; in the data active = inhibition above about 60%; inconclusive = no clear call, values can overlap the other calls;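 note: H4 neuroglioblastoma cells stably carrying SNCA 5'UTR luciferase fusion; 0% = DMSO wells and 100% = positive control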
Shn3 3UTR inh = Schnurri-3 reporter inhibition in Clone20 osteoblasts | Clone20 osteoblast Shn3 3'UTR firefly luciferase, 24 h | 360,000 tested, 0.52% active | inhibition, % at 12.5 µM;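 active = mean inhibition of at least 75% with every replicate also reaching 75%; inconclusive = mean inhibition at least 75% but some replicate below; inactive = mean inhibition below 75%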;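 note: 0% = median of neutral control wells and 100% = pilot-screen positive control compound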
EBV LMP1 NFkB = reduces LMP1-driven NF-kappaB luciferase signal. LMP1-induced NF-kappaB luciferase reporter cells, luminescence. inhibition, % at 12.5 µM. 350,000 tested, 0.69% active. AID 504558; in the data active = inhibition above about 41%; inconclusive = no clear call, values can overlap the other calls;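 note: 0% = neutral control wells and 100% = reference inhibitor control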
PAX8 reporter = inhibitors of PAX8 transcriptional activity in RMG-I cells; 360,000 tested, 1.2% active; AID 652154; RMG-I TPO-luciferase reporter, SteadyGlo, 24 h; inhibition, % at 12.6 µM;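 active = mean replicate inhibition at least 60% with every replicate also reaching 60%; inconclusive = only one of the two criteria is met; inactive = mean below 60% and not all replicates reaching 60%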;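 note: luciferase light reporting Pax8 driven TPO promoter activity; plate controls were median of neutral control wells for no effect and mitoxantrone controls for full effect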
EWS-Fli block = inhibitors of EWS/Fli oncoprotein transcriptional activity. A673 NR0B1-luciferase reporter, viability-normalised. inhibition, % at 12.6 µM. 350,000 tested, 0.67% active;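 active = mean inhibition of at least 50% after viability correction, with every replicate also passing that limit; inconclusive = mean reaches 50% but only one of two replicates passes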;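 note: firefly luciferase signal divided by Alamar Blue viability fluorescence both relative to DMSO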
Active calls of the source: *; ? = inconclusive; · = no result shown.

SMILES	FN deposit inh	aSyn 5UTR inh	Shn3 3UTR inh	EBV LMP1 NFkB	PAX8 reporter	EWS-Fli block
C=CCC[C@H](Cc1ccc(F)cc1)C(=O)OC[C@H](Cc1c[nH]c2ccccc12)NC(=O)[C@@H](CC=C)CC(=O)N[C@@H](CO)Cc1ccccc1	32*	·	72	-3	44	35
CCCCCCCn1c(NC(=O)CC)nc2ccccc21	8	68*	20	27	49	41
c1ccc(COc2ccc(OCCN3CCCC3)cc2)cc1	·	-41	-9	-5	·	·
C=CCC[C@@H](Cc1ccc(F)cc1)C(=O)OC[C@H](Cc1c[nH]c2ccccc12)NC(=O)[C@@H](CC=C)CC(=O)N[C@H](CO)Cc1ccccc1	9	·	11	-3	55	4
Cc1ccccc1N1CN(Cc2ccco2)CNC1=S	7	33	1	0	61*	-5
O=C(C[C@H]1C[C@@H]2c3cc(NC(=O)C4CCC4)ccc3O[C@@H]2[C@@H](CO)O1)NCC1CC1	-1	·	·	·	8	17
O=C(c1cnccn1)N1CC[C@H]2[C@H](CO)Nc3ccc(C#Cc4cccnc4)cc3[C@H]21	-14	·	·	·	10	-5
O=C1c2ccccc2C(=O)c2c1ncn2-c1ccccc1	11	70*	16	8	-3	45
Cc1ccc(-c2ccc(=O)n(CCC(=O)N3CCN(c4ccccc4)CC3)n2)cc1	0	18	3	-3	63*	-3
CO[C@H]1CN(C)C(=O)c2cc(NC(=O)CC(F)(F)F)ccc2OC[C@H](C)N(CC2CC2)C[C@H]1C	-8	·	·	·	-3	27
Cc1ccc(NC(=O)c2cccc(NC(=O)/C=C/c3ccco3)c2)cc1C	0	-46	-62	-48	-45	-85
Cn1cc(C(=O)c2ccc(Cl)cc2Cl)cc1C(=O)N/N=C(\N)COc1ccc(F)cc1	·	20	-5	3	·	·
CSC(=Nc1ccccc1)N=C(SCc1ccccc1)N(C)C	1	·	93*	-24	101*	57*
O=C(C1=C[C@@H](C2CC2)C[C@@H](OCc2ccc(CO)cc2)O1)N1CCCC1	·	·	·	·	-16	-26
C=CC[C@@H](CC(=O)N(CCO)Cc1ccccc1)C(=O)N[C@@H](COC(=O)[C@@H](CC=C)Cc1ccc(F)cc1)Cc1c[nH]c2ccccc12	-8	·	30	7	50	-6
Oc1[nH]c2ccc(Br)cc2c1N=NC(=S)Nc1ccc(F)cc1	-8	52	20	13	70*	44
CC(C)NC(=O)N(C)C[C@@H]1Oc2ncccc2C(=O)N(C)C[C@H]1C	0	·	·	·	·	·
Cc1cc(C)c2ccc(N)nc2c1O	·	65*	75	2	-6	·
Cc1ccc(S(=O)(=O)Nc2ccc3c(c2)C(=O)N([C@@H](C)CO)C[C@H](C)[C@@H](CN(C)Cc2ccc(C(F)(F)F)cc2)OCCCC[C@H](C)O3)cc1	0	·	·	·	80*	15
C[C@H](CO)N1C[C@H](C)[C@@H](CN(C)Cc2ccccc2C(=O)O)Oc2cc(-c3ccc(C(=O)N(C)C)cc3)ccc2S1(=O)=O	-5	·	·	·	·	-4
CC(=O)C1(C)CCC2C3C=C(C)C4=CC(=O)CCC4(C)C3CCC21C (stereo unspecified)	3	·	87*	9	3	9
CCN1CCN(Cc2ccc(NC(=O)c3ccc(C)c(NC(=O)c4cc(-c5ccc(Br)cc5)n[nH]4)c3)cc2C(F)(F)F)CC1	0	23	12	44*	-2	54*
CN(C)CCN1C(=O)c2cccc3cc([N+](=O)[O-])cc(c23)C1=O	-12	·	97*	58*	39	?
COC(=O)c1cccc(NC(=O)c2cc3ccccc3o2)c1	-2	-105	-60	-21	-96	84*
CC1CCCN(S(=O)(=O)c2ccc(C(=O)Nc3nnc(C4CC4)o3)cc2)C1 (stereo unspecified)	·	50	-2	-3	7	·
SMILES	FN deposit inh	aSyn 5UTR inh	Shn3 3UTR inh	EBV LMP1 NFkB	PAX8 reporter	EWS-Fli block
Oc1ccc(C[C@H]2CNC(=S)N2CC2CCCN2C[C@H](Cc2ccccc2)N2C[C@H](Cc3ccc(O)cc3)N(CCc3ccccc3)C2=S)cc1 (stereo partly specified)	1	·	29	3	91*	19
CN(C)c1ccc(C=NNC(=O)c2cccc3ccccc23)c(Cl)c1	18	·	9	74*	28	24
COc1cccc(N=Nc2ccc(O)c3ncccc23)c1	5	44	80	69*	48	-25
C[C@@H]1CCCCO[C@@H](CN(C)C(=O)Nc2cccc3ccccc23)[C@@H](C)CN([C@H](C)CO)C(=O)c2cc(NC(=O)Nc3ccc4c(c3)OCO4)ccc2O1	·	·	·	·	13	7
Cc1ccc(S(=O)(=O)N2CCN(C(=O)CSc3nnnn3C)C2)cc1	·	6	23	62*	·	·
CCNC(=O)C[C@H]1CC[C@@H]2[C@@H](COc3ccc(NC(=O)Nc4ccccc4OC)cc3C(=O)N2C)O1	-15	·	·	·	-2	-12
O=C1OCC2=C1C(c1ccc(F)cc1)c1cc3c(cc1N2)OCCO3 (stereo unspecified)	5	·	26	-6	85*	46
Oc1ccccc1Nc1nc(NCc2ccccc2)c2ccccc2n1	2	-37	89*	4	49	19
C[C@]12CCC3C(CC[C@H]4CC(O)CC[C@]34C)C1CC/C2=N/NC(=O)c1ccncc1 (stereo partly specified)	3	12	25	11	0	53*
COc1cc(-c2noc(C)c2/C=C/c2ccc(OC(C)=O)cc2)cc(OC)c1OC	3	95*	1	11	69*	64*
COc1ccc(NS(=O)(=O)c2cc(-c3cnc(C4CC4)o3)ccc2C)cc1	13	82*	22	2	34	45
COc1ccc2c3c(n(C)c2c1)[C@@H](CO)N(C(=O)c1ccncc1)CC31CN(C(C)=O)C1	-11	·	·	·	-11	-1
Oc1c(CN2CCc3ccccc3C2)cc(Cl)c2cccnc12	·	91*	87*	85*	·	·
Cc1ccc(S(=O)(=O)N(C)C[C@H]2OCCCC[C@H](C)Oc3ccc(NC(=O)c4ccccc4)cc3C(=O)N([C@H](C)CO)C[C@H]2C)cc1	-5	·	·	·	-8	6
CCOC(=O)c1cccc(NC(=O)Nc2ccc(OCC)cc2)c1	1	56	3	-2	-55	84*
O=c1c2cnn(-c3ccccc3)c2nc(-c2cccs2)n1-c1ccc(Cl)cc1	·	8	-8	44*	·	·
CCOCCCNC(=O)/C(C#N)=C/c1ccc([N+](=O)[O-])o1	-1	-7	98*	-14	19	44
C/C=C/c1cnc2c(c1)C(=O)N([C@H](C)CO)C[C@@H](C)[C@H](CN(C)C(=O)C1CC1)O2	·	·	·	·	·	-7
O=S(=O)(c1ccc(Cl)cc1)N1CCN(Cc2ccc(O)c3ncccc23)CC1	10	77*	88*	34	50	8
CC1(C)CC(NC(=O)c2ccccc2)CC(C)(C)N1	2	-1	-18	-16	3	-1
O=C(Cc1ccc(Cl)cc1Cl)Nc1ccncc1	·	3	84	25	27	29

Screens as filed in PubChem BioAssay.
